Reference: ChEMBL document CHEMBL4402576, “Discovery and Development of Small-Molecule Inhibitors of Glycogen Synthase” (J Med Chem, 2020)

Assays:
[1] = target: T1, Glycogen [starch] synthase, muscle (Homo sapiens, UniProt P13807); experiment: Inhibition of C-terminal 6His-tagged wild type human GYS1 using UDPG as substrate in presence of 1 mM G-6-P by 14C-glucose incorporation assay
T1 sequence (P13807 whole entry): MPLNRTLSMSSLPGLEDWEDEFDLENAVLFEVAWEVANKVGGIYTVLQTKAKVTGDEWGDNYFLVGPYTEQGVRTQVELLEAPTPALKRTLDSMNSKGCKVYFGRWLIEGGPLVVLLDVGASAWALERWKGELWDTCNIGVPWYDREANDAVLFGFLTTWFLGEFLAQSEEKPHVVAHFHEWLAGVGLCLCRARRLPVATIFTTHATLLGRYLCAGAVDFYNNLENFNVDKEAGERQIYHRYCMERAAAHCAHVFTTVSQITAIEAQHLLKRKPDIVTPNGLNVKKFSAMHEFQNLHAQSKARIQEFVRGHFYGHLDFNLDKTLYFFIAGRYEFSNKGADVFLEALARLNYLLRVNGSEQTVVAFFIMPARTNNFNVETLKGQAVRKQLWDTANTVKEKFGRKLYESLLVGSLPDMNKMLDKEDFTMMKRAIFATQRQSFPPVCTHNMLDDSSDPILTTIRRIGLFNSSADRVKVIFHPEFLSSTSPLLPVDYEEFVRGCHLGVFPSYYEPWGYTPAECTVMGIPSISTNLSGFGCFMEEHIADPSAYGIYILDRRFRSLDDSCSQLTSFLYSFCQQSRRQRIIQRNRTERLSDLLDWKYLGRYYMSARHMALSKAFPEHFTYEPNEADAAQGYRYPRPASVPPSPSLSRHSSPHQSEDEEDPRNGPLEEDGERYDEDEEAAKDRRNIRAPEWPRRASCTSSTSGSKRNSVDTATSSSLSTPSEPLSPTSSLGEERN
Method in brief: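 Full-length wild-type hGYS1 with C-terminal 6×His tag in place of the intein-chitin binding domain, Ni-NTA purified. Glucose transfer from UDP-[14C]glucose into glycogen with 0.2 mM UDPG and 1 mM G6P. Controls contained 2% (v/v) DMSO. IC50 was fitted by four-parameter logistic. Values are mean ± SEM of at least three independent experiments in duplicate.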

[2] = target: T2, Glycogen [starch] synthase, muscle (Homo sapiens) (UniProt P13807); experiment: Inhibition of C-terminal 6His-tagged wild type human GYS1 assessed as enzyme activity at 20 uM using UDPG as substrate in presence of 1 mM G-6-P by 14C-glucose incorporation assay relative to control; parameters: scale not given: the % may be the effect or the level left
T2 sequence (whole entry): T1 sequence (P13807 whole entry)

Saccharomyces cerevisiae [3] = experiment: Inhibition of recombinant His-tagged yeast GYS2P expressed in Escherichia coli BL21(DE3) cells assessed as enzyme activity at 20 uM using UDPG as substrate in presence of G-6-P by 14C-glucose incorporation assay relative to control; parameters: scale not given: the % may be the effect or the level left
Homo sapiens [4] = species on record: Homo sapiens; experiment: Inhibition of C-terminal 6His-tagged human GYS1 delta634S8,11N mutant assessed as enzyme activity at 20 uM using UDPG as substrate in presence of 0.4 mM G-6-P by 14C-glucose incorporation assay relative to control; parameters: scale not given: the % may be the effect or the level left
Saccharomyces cerevisiae [5] = experiment: Inhibition of recombinant His-tagged yeast GYS2P expressed in Escherichia coli BL21(DE3) cells assessed as enzyme activity at 300 uM using UDPG as substrate in presence of G-6-P by 14C-glucose incorporation assay relative to control; parameters: scale not given: the % may be the effect or the level left
Homo sapiens [6] = species on record: Homo sapiens; experiment: Inhibition of C-terminal 6His-tagged human GYS1 delta634S8,11N mutant assessed as enzyme activity at 300 uM using UDPG as substrate in presence of 0.4 mM G-6-P by 14C-glucose incorporation assay relative to control; parameters: scale not given: the % may be the effect or the level left
[7] = target: T2, Glycogen [starch] synthase, muscle (Homo sapiens); experiment: Inhibition of C-terminal 6His-tagged wild type human GYS1 assessed as enzyme activity at 300 uM using UDPG as substrate in presence of 1 mM G-6-P by 14C-glucose incorporation assay relative to control; parameters: scale not given: the % may be the effect or the level left
[8] = target: T2, Glycogen [starch] synthase, muscle (Homo sapiens); experiment: Inhibition of glycogen synthase in human HEK293 cell lysates overexpressing mouse PTG at 100 uM using 0.2 mM UDPG as substrate in presence of 1 mM G-6-P by 14C-glucose incorporation assay relative to control; format: subcellular; conditions: Lysate
Method in brief: (§1)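 Lysates came from HEK293 cells stably expressing PTG (5.5 mM glucose αMEM, 10% FBS, hygromycin) or from Rat-1 cells (25 mM glucose DMEM, 10% FBS), grown 3–4 days to confluency. Cells were lysed by freezing, scraping and sonication in Tris/EDTA/EGTA/NaF buffer with protease inhibitors and Triton. Assays used 0.15 mg/mL (HEK293-PTG) or 0.75 mg/mL (Rat-1) lysate in 50 mM Tris-HCl pH 7.8 with 6.7 mg/ml glycogen and 2% DMSO. Read-out was [14C]glucose incorporation relative to DMSO control, in triplicate.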

[9] = target: T3, Glycogen [starch] synthase, muscle (Rattus norvegicus) (UniProt A2RRU1); experiment: Inhibition of glycogen synthase in rat-1 fibroblast cell lysates at 100 uM using 0.2 mM UDPG as substrate in presence of 1 mM G-6-P by 14C-glucose incorporation assay relative to control; format: subcellular; conditions: Lysate; method in brief: as §1
T3 sequence (whole entry): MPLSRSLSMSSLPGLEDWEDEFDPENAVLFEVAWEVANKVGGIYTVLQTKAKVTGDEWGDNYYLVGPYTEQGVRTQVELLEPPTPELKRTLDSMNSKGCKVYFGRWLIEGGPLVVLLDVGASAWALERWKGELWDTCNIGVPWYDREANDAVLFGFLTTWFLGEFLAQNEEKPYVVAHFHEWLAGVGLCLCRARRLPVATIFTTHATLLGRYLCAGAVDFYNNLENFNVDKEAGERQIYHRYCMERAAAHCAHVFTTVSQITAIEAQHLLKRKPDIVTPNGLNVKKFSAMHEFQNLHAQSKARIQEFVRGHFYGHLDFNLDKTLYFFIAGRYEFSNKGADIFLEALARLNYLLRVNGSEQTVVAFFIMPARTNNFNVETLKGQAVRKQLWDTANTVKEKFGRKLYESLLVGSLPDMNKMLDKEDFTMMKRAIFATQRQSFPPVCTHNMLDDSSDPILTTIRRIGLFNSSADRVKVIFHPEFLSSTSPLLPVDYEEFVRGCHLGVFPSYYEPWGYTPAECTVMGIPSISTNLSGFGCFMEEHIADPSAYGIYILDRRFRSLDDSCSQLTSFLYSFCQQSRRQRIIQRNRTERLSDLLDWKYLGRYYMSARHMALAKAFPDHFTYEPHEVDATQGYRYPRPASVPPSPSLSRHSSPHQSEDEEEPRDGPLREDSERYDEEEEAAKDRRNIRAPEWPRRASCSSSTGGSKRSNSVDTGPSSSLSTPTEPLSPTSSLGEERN

SMILES | IC50 [1] | Activity [2] | Activity (Saccharomyces cerevisiae [3]) | Activity (Homo sapiens [4]) | Activity (Saccharomyces cerevisiae [5]) | Activity (Homo sapiens [6]) | Activity [7] | inhibition [8] | inhibition [9]
Oc1ccc(-c2n[nH]cc2-c2ccc(Cl)c(Cl)c2)c(O)c1O | 19.5 µM | 52.5% |  |  |  |  |  |  | 
Oc1ccc(-c2n[nH]c(C(F)(F)F)c2-c2ccc(Cl)cc2)c(O)c1 |  | > 95% | > 95% | 87.9% |  |  |  |  | 
COc1ccc(-c2ccc(CCC(=O)O)n2-c2ccc(O)cc2)cc1 |  |  |  |  | 34.5% | 50.6% | 84% |  | 
O=[N+]([O-])c1ccc(-c2c(-c3ccc(O)cc3O)n[nH]c2C(F)(F)F)cc1 |  | 89.2% | 82.3% | 92.7% |  |  |  |  | 
Oc1ccc(-c2c(-c3cc(F)c(O)cc3O)n[nH]c2C(F)(F)F)cc1 | 72.4 µM | 78.4% | 65.2% | 74.2% |  |  |  |  | 
NC(=O)c1ccc(-n2c(CCC(=O)O)ccc2-c2ccccc2)cc1 |  |  |  |  | 49.3% | 40.6% | 78.7% |  | 
Oc1ccc(-c2n[nH]c(C(F)(F)F)c2-c2ccc(Cl)cc2)c(O)c1O | 19.8 µM | 47.5% | 51.5% | 11.8% |  |  |  | > 30% | > 30%
COC(=O)c1ccc(-c2c(-c3ccc(O)c(O)c3O)n[nH]c2C)cc1 |  | 80.1% | 90.6% | > 95% |  |  |  |  | 
CN1CCCC1CCn1cnc(-c2ccccc2)c1-c1ccncc1 (centres undefined) |  |  |  |  | > 95% | 93.3% | > 95% |  | 
Oc1ccc(-c2c(-c3ccccc3)ncn2CCc2c[nH]cn2)cc1 |  |  |  |  | 66.6% | 56.6% | 93.4% |  | 
Cc1[nH]nc(-c2ccc(O)c(O)c2O)c1-c1ccc(F)cc1 |  | 94% | > 95% | 89% |  |  |  |  | 
Cc1[nH]nc(-c2ccc(O)c(O)c2O)c1-c1ccc(Cl)cc1 | 52.9 µM | 91.8% | > 95% | > 95% | 3.52% | 6.47% | 4.34% |  | 
O=C(O)CCc1ccc(-c2ccccc2)n1-c1ccc(F)cc1 |  |  |  |  | 84.7% | 72.1% | 87.5% |  | 
Oc1ccc(-c2n[nH]cc2-c2ccccc2)c(O)c1O |  | 84.7% | > 95% | 25.2% |  |  |  |  | 
Oc1ccc(-c2n[nH]c(C(F)(F)F)c2-c2ccccc2)c(O)c1O | 16.4 µM | 47.2% | 51.8% | 5.68% |  |  |  |  | 
O=[N+]([O-])c1ccc(-c2c(-c3ccc(O)c(O)c3O)n[nH]c2C(F)(F)F)cc1 | 6.54 µM | 1.43% | 18.8% | 10.5% |  |  |  | > 30% | > 30%
c1ccc(-c2ncn(CCc3c[nH]cn3)c2-c2ccncc2)cc1 |  |  |  |  | 72.7% | 94.4% | > 95% |  | 
Oc1ccc(-n2c(-c3ccccc3)ccc2-c2ccccc2)cc1 |  |  |  |  | 86% | > 95% | > 95% |  | 
O=[N+]([O-])c1ccc(-c2c[nH]nc2-c2ccc(O)c(O)c2O)cc1 | 34 µM | 66.8% | 78.4% | 85% |  |  |  |  | 
N#Cc1ccc(-c2c(-c3ccc(O)c(O)c3O)n[nH]c2C(F)(F)F)cc1 | 10.1 µM | 42% | 51.2% | 8.14% |  |  |  |  | 
Oc1ccc(-c2c[nH]nc2-c2ccc(O)c(O)c2O)cc1 | 9.82 µM | 22.6% | 6.21% | 23% |  |  |  |  | 
Cc1ccc(-c2ccccc2)n1-c1ccc(O)cc1 |  |  |  |  | 79.7% | 84.3% | > 95% |  | 
Oc1ccc(-c2n[nH]c(C(F)(F)F)c2-c2ccc(F)cc2)c(O)c1O | 14.1 µM | 47.8% | 45.7% | 11.7% |  |  |  | > 30% | > 30%
Oc1ccc(-c2n[nH]c(C(F)(F)F)c2-c2ccc(Cl)c(Cl)c2)c(O)c1O | 13.7 µM | 12.2% | 47.4% | 5.28% |  |  |  |  | 
Oc1ccc(-c2n[nH]c(C(F)(F)F)c2-c2ccc(OC(F)(F)F)cc2)c(O)c1O |  | 81.4% | 91.6% | 40.3% |  |  |  |  | 
Cc1[nH]nc(-c2ccc(O)c(O)c2O)c1-c1ccc(Cl)c(Cl)c1 |  | 84.7% | > 95% | 81.7% |  |  |  |  | 
Oc1ccc(-c2c(-c3ccccc3)ncn2CCCn2ccnc2)cc1 |  |  |  |  | 94.8% | > 95% | > 95% |  | 
